Columns and labels:
Assay type in all cases: functional
[1] = system: Liposcelis bostrychophila; assay: Insecticidal activity against adult Liposcelis bostrychophila (booklice) assessed as repellent activity at 26 nL/cm2 after 4 hr
Summary of the method: (§1)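 Adult booklice, about 2 weeks old, from dark cultures at 28–30 °C and 70–80% RH on milk powder/active yeast/flour (1:1:1). Half of a 6 cm filter paper received 150 μL of sample in acetone; the other half received acetone; both were air-dried. Papers were placed in Fluon-coated 6 cm Petri dishes. Insects on each half were counted at 2 and 4 h. PR = (Nc−Nt)/(Nc+Nt)×100. Five replicates, repeated three times.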

[2] = system: Liposcelis bostrychophila; assay: Insecticidal activity against adult Liposcelis bostrychophila (booklice) assessed as repellent activity at 1.6 nL/cm2 after 2 hr; summary of the method: as §1
[3] = system: Liposcelis bostrychophila; assay: Insecticidal activity against adult Liposcelis bostrychophila (booklice) assessed as repellent activity at 3.2 nL/cm2 after 2 hr; summary of the method: as §1
[4] = system: Liposcelis bostrychophila; assay: Insecticidal activity against adult Liposcelis bostrychophila (booklice) assessed as repellent activity at 6.4 nL/cm2 after 2 hr; summary of the method: as §1
[5] = system: Liposcelis bostrychophila; assay: Insecticidal activity against adult Liposcelis bostrychophila (booklice) assessed as repellent activity at 13 nL/cm2 after 2 hr; summary of the method: as §1
[6] = system: Liposcelis bostrychophila; assay: Insecticidal activity against adult Liposcelis bostrychophila (booklice) assessed as repellent activity at 26 nL/cm2 after 2 hr; summary of the method: as §1
Tribolium castaneum [7] = assay: Insecticidal activity against adult Tribolium castaneum (red flour beetle) assessed as repellent activity at 0.0016 nL/cm2 after 4 hr
Summary of the method: (§2)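 Adult T. castaneum, about 2 weeks old, reared on wheat flour plus yeast (10:1, w/w) in the dark at 28–30 °C and 70–80% RH. In Fluon-coated 9 cm dishes, half of a 9 cm filter paper received 500 μL of acetone solution and the other half received acetone, then both were air-dried. Insects on each half were counted at 2 and 4 h. Percent repellency was computed from the counts. Five replicates, three runs.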

Tribolium castaneum [8] = assay: Insecticidal activity against adult Tribolium castaneum (red flour beetle) assessed as repellent activity at 0.016 nL/cm2 after 4 hr; summary of the method: as §2
Tribolium castaneum [9] = assay: Insecticidal activity against adult Tribolium castaneum (red flour beetle) assessed as repellent activity at 0.16 nL/cm2 after 4 hr; summary of the method: as §2
Tribolium castaneum [10] = assay: Insecticidal activity against adult Tribolium castaneum (red flour beetle) assessed as repellent activity at 1.6 nL/cm2 after 4 hr; summary of the method: as §2
Tribolium castaneum [11] = assay: Insecticidal activity against adult Tribolium castaneum (red flour beetle) assessed as repellent activity at 16 nL/cm2 after 4 hr; summary of the method: as §2
Tribolium castaneum [12] = assay: Insecticidal activity against adult Tribolium castaneum (red flour beetle) assessed as repellent activity at 0.016 nL/cm2 after 2 hr; summary of the method: as §2
Tribolium castaneum [13] = assay: Insecticidal activity against adult Tribolium castaneum (red flour beetle) assessed as repellent activity at 0.0016 nL/cm2 after 2 hr; summary of the method: as §2
Tribolium castaneum [14] = assay: Insecticidal activity against adult Tribolium castaneum (red flour beetle) assessed as repellent activity at 0.16 nL/cm2 after 2 hr; summary of the method: as §2
Tribolium castaneum [15] = assay: Insecticidal activity against adult Tribolium castaneum (red flour beetle) assessed as repellent activity at 1.6 nL/cm2 after 2 hr; summary of the method: as §2
Tribolium castaneum [16] = assay: Insecticidal activity against adult Tribolium castaneum (red flour beetle) assessed as repellent activity at 16 nL/cm2 after 2 hr; summary of the method: as §2
[17] = system: Liposcelis bostrychophila; assay: Insecticidal activity against adult Liposcelis bostrychophila (booklice) assessed as repellent activity at 1.6 nL/cm2 after 4 hr; summary of the method: as §1
[18] = system: Liposcelis bostrychophila; assay: Insecticidal activity against adult Liposcelis bostrychophila (booklice) assessed as repellent activity at 3.2 nL/cm2 after 4 hr; summary of the method: as §1
[19] = system: Liposcelis bostrychophila; assay: Insecticidal activity against adult Liposcelis bostrychophila (booklice) assessed as repellent activity at 6.4 nL/cm2 after 4 hr; summary of the method: as §1
[20] = system: Liposcelis bostrychophila; assay: Insecticidal activity against adult Liposcelis bostrychophila (booklice) assessed as repellent activity at 13 nL/cm2 after 4 hr; summary of the method: as §1

Structure (SMILES)	Repellency [1] [%]	Repellency [2] [%]	Repellency [3] [%]	Repellency [4] [%]	Repellency [5] [%]	Repellency [6] [%]	Repellency (Tribolium castaneum [7]) [%]	Repellency (Tribolium castaneum [8]) [%]	Repellency (Tribolium castaneum [9]) [%]	Repellency (Tribolium castaneum [10]) [%]	Repellency (Tribolium castaneum [11]) [%]	Repellency (Tribolium castaneum [12]) [%]	Repellency (Tribolium castaneum [13]) [%]	Repellency (Tribolium castaneum [14]) [%]	Repellency (Tribolium castaneum [15]) [%]	Repellency (Tribolium castaneum [16]) [%]	Repellency [17] [%]	Repellency [18] [%]	Repellency [19] [%]	Repellency [20] [%]
CC(C)=CCC[C@@H](C)CCO [(+)-CITRONELLOL]	82	28	52	66	66	96	36	48	66	75	96	44	40	64	82.5	88	32	44	64	76
CC(C)=CCC[C@@H](C)CC=O [CITRONELLAL]	34	-10	-4	20	-10	36	0	-16	6	-16	-4	4	-20	10	-12	16	-10	12	6	4
C=C(C)[C@H]1CC=C(C)CC1 [D-LIMONENE]	40	-6	-10	-20	-4	36	12	-36	8	-44	-4	-36	20	2	-22	20	-4	-22	-18	30
CCN(CC)C(=O)c1cccc(C)c1 [DIETHYLTOLUAMIDE]	94	46	82	84	100	96	-46	-4	-16	-12	90	0	-34	0	6	92	42	64	92	94
CC(C)=CCC/C(C)=C/CO [GERANIOL]	92	42	84	90	95	86	-14	-10	14	60	86	-12	-10	14	58	96	44	74	96	82.5
